ChEMBL document CHEMBL1649385, “Synthesis and in vitro anti-tumor activity of new oxadiazole thioglycosides” (Eur J Med Chem, 2011)
≈ marks a conversion by molar mass, not a printed value.

Experiments:
MCF7 = experiment: Cytotoxicity against human MCF7 cells after 48 hrs by SRB assay; format: functional, cell-based; conditions: MCF7, 48 h
In short: (§1)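 SRB assay: cells seeded at 10⁴ cells/well and left 24 h to attach, then exposed to four concentrations of compound for 48 h at 37 °C, 5% CO₂. Cells fixed, washed and stained with sulforhodamine B; excess dye removed with acetic acid, bound dye taken up in Tris-EDTA and read on an ELISA reader. IC50 from surviving fraction versus concentration curves, relative to saline control.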

HepG2 = experiment: Cytotoxicity against human HepG2 cells after 48 hrs by SRB assay; format: functional, cell-based; conditions: HepG2, 48 h; in short: as §1
[1] = Acute toxicity in po dosed albino Wistar rat assessed as mortality after 24 hrs; format: organism-based; conditions: in vivo
In short: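 Male Wistar albino rats (110–115 g) were acclimated for 7 days with pellet diet and water ad libitum. Compound in DMSO was given as a single oral gavage of 500 mg/kg body weight at a fixed 0.5 mL/rat, with eight rats per group. Controls received 0.5 mL DMSO. Mortality was recorded after 24 h.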

[2] = Acute toxicity in albino Wistar rat assessed as mortality at 50 mg/kg, po after 24 hrs; format: organism-based; design: dose 50 mg/kg, route oral; conditions: in vivo, read-out: Activity

| Compound | IC50 (MCF7) | IC50 (HepG2) | LD50 at 24 h [1] | mortality at 24 h [2] |
| --- | --- | --- | --- | --- |
| CC(C)Cc1nn(-c2ccccc2)cc1-c1nnc(S)o1 | 17.9 µg/mL (≈ 59.6 µM) | 43.6 µg/mL (≈ 145 µM) | > 500 mg/kg | – |
| CSCSc1nnc(-c2cn(-c3ccccc3)nc2CC(C)C)o1 | 2.67 µg/mL (≈ 7.41 µM) | 4.62 µg/mL (≈ 12.8 µM) | > 500 mg/kg | 25% |
| O=c1[nH]cc(F)c(=O)[nH]1 [FLUOROURACIL] | – | 25 µg/mL (≈ 192 µM) | – | – |
| CC/C(=C(\c1ccccc1)c1ccc(OCCN(C)C)cc1)c1ccccc1 [TAMOXIFEN] | 8.31 µg/mL (≈ 22.4 µM) | – | – | – |
| CC(=O)OC[C@@H]1O[C@H](Sc2nnc(C)c(=O)n2/N=C\c2cn(-c3ccccc3)nc2CC(C)C)[C@@H](OC(C)=O)[C@H](OC(C)=O)[C@H]1OC(C)=O | 20.2 µg/mL (≈ 29 µM) | 9.1 µg/mL (≈ 13 µM) | – | – |
| CC(=O)OC[C@H]1O[C@@H](Sc2nnc(-c3cn(-c4ccccc4)nc3CC(C)C)o2)[C@H](OC(C)=O)[C@@H](OC(C)=O)[C@@H]1OC(C)=O | 7.1 µg/mL (≈ 11.3 µM) | 13.9 µg/mL (≈ 22 µM) | > 500 mg/kg | 25% |
